This passage reports inhibition of growth results from ChEMBL document CHEMBL1932969, “Acyl derivatives of boswellic acids as inhibitors of NF-κB and STATs” (Bioorg Med Chem Lett, 2012).

What all share (type): functional
One test has as its system COLO 205. As to the kind of experiment: Anticancer activity against human COLO205 cells assessed as growth inhibition at 50 uM after 48 hrs by SRB assay. As to conditions: COLO 205, 48 h, read-out: GI. In short, it runs like this: (§1)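 Cells exposed to test compounds at 50 µM for 48 h. Read-out is percent growth inhibition, with SEM given. 5-Fluorouracil and adriamycin serve as reference agents.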
A general note: The SRB assay estimates cell density from bound dye.

In the next test the test system is SW-620. Put plainly: Anticancer activity against human SW620 cells assessed as growth inhibition at 50 uM after 48 hrs by SRB assay. The following applies: SW-620, 48 h, read-out: GI. In short, it runs like this:
as §1

In another test the test system is HT-29. As to the kind of experiment: Anticancer activity against human HT-29 cells assessed as growth inhibition at 50 uM after 48 hrs by SRB assay. The following applies: HT-29, 48 h, read-out: GI. In short, it runs like this: as §1
A further test deals with PC-3. As to the kind of experiment: Anticancer activity against human PC3 cells assessed as growth inhibition at 50 uM after 48 hrs by SRB assay. The following applies: PC-3, 48 h, read-out: GI. In short, it runs like this: as §1
For another test, the system named is DU-145. Put plainly: Anticancer activity against human DU145 cells assessed as growth inhibition at 50 uM after 48 hrs by SRB assay. The following applies: DU-145, 48 h, read-out: GI. In short, it runs like this:
as §1

For the next test, the system named is HEp-2. As to the kind of experiment: Anticancer activity against human Hep2 cells assessed as growth inhibition at 50 uM after 48 hrs by SRB assay. As to conditions: HEp-2, 48 h, read-out: GI. Summed up:
as §1

As to `COC(=O)[C@@]1(C)C(=O)CC[C@]2(C)[C@H]3CC=C4[C@@H]5[C@@H](C)[C@H](C)CC[C@]5(C)CC[C@@]4(C)[C@]3(C)CC[C@@H]12`, the inhibition of growth at 50 µM worked out at 34% in the test with COLO 205; 34% in the test with SW-620; 33% in the test with HT-29; 44% in the test with PC-3; 50% in the test with DU-145; 7% with HEp-2.

`CC(=O)O[C@H]1CC[C@@]2(C)[C@@H](CC[C@]3(C)[C@@H]2CC=C2[C@@H]4[C@@H](C)[C@H](C)CC[C@]4(C)CC[C@]23C)[C@@]1(C)C(=O)O`: the inhibition of growth at 50 µM in the test on COLO 205 came out at 32%; in the test on SW-620, 35%; in the test with HT-29 it was 31%; in the test with PC-3, 56%; in the test with DU-145, 87%; in the test on HEp-2 it was 42%.

`C[C@H]1[C@H](C)CC[C@]2(C)CC[C@]3(C)C(=CC[C@@H]4[C@@]5(C)CC[C@H](OC(=O)CCC(=O)O)[C@](C)(C(=O)O)[C@@H]5CC[C@]43C)[C@H]12`: the inhibition of growth at 50 µM in the test with COLO 205 amounted to 19%; in the test on SW-620, 5%; in the test with HT-29, 13%; in the test with PC-3, 35%; with DU-145 it was 48%; in the test on HEp-2, 11%.

`COC(=O)[C@@]1(C)[C@H](O)CC[C@@]2(C)[C@H]1CC[C@]1(C)[C@@H]2C(=O)C=C2[C@@H]3[C@@H](C)[C@H](C)CC[C@]3(C)CC[C@]21C`: the inhibition of growth at 50 µM in the test on COLO 205 came to 70%; in the test on SW-620, 67%; in the test with HT-29 it was 67%; in the test with PC-3, 87%; in the test on DU-145, 65%; with HEp-2 it was 50%.

Regarding `COC(=O)[C@]1(C)[C@@H]2CC[C@]3(C)[C@H](C(=O)C=C4[C@@H]5[C@@H](C)[C@H](C)CC[C@]5(C)CC[C@]43C)[C@@]2(C)CC[C@@H]1O`, the inhibition of growth at 50 µM was 21% in the test with COLO 205; 10% in the test with SW-620; 8% in the test with HT-29; 5% in the test on PC-3; 4% in the test on DU-145; 0% in the test with HEp-2.

With `C[C@H]1[C@H](C)CC[C@]2(C)CC[C@]3(C)C(=CC[C@@H]4[C@@]5(C)CC[C@@H](OC=O)[C@](C)(C(=O)O)[C@@H]5CC[C@]43C)[C@H]12`, the inhibition of growth at 50 µM with COLO 205 is 90%; in the test with SW-620, 87%; with HT-29, 76%; in the test on PC-3 it was 95%; in the test on DU-145, 90%; in the test with HEp-2, 72%.

`COc1cccc2c1C(=O)c1c(O)c3c(c(O)c1C2=O)C[C@@](O)(C(=O)CO)C[C@@H]3O[C@H]1C[C@H](N)[C@H](O)[C@H](C)O1` [DOXORUBICIN]: the inhibition of growth at 50 µM in the test with COLO 205 is 81%; in the test on SW-620, 72%; in the test on HT-29, 88%; with PC-3, 86%; with DU-145, 90%; in the test on HEp-2 it was 64%.

`C[C@H]1[C@H](C)CC[C@]2(C)CC[C@]3(C)C(=CC(=O)[C@@H]4[C@@]5(C)CC[C@@H](OC(=O)CCC(=O)O)[C@](C)(C(=O)O)[C@@H]5CC[C@]43C)[C@H]12`: the inhibition of growth at 50 µM in the test on COLO 205 stood at 2%; in the test with SW-620 it was 4%; with HT-29, 5%; in the test with PC-3 it was 38%; in the test with DU-145, 51%; with HEp-2, 6%.

On to `CO[C@@]12[C@H](COC(N)=O)C3=C(C(=O)C(C)=C(N)C3=O)N1C[C@@H]1N[C@@H]12` [MITOMYCIN], for which the inhibition of growth at 50 µM in the test with COLO 205 amounted to 43%; in the test on SW-620 it was 55%; in the test on HT-29, 60%; in the test with PC-3 it was 55%; in the test on DU-145, 48%; in the test with HEp-2, 58%.

Take `COC(=O)[C@@]1(C)C(=O)CC[C@]2(C)[C@H]3C(=O)C=C4[C@@H]5[C@@H](C)[C@H](C)CC[C@]5(C)CC[C@@]4(C)[C@]3(C)CC[C@@H]12`: the inhibition of growth at 50 µM was 30% in the test with COLO 205; 11% in the test with SW-620; 17% with HT-29; 3% in the test with PC-3; 23% with DU-145; 10% with HEp-2.

Regarding `CCCC(=O)O[C@H]1CC[C@@]2(C)[C@@H](CC[C@]3(C)[C@@H]2CC=C2[C@@H]4[C@@H](C)[C@H](C)CC[C@]4(C)CC[C@]23C)[C@@]1(C)C(=O)O`, the inhibition of growth at 50 µM worked out at 67% in the test with COLO 205; 79% in the test on SW-620; 57% with HT-29; 83% with PC-3; 89% with DU-145; 63% in the test on HEp-2.

On to `CC(=O)O[C@@H]1CC[C@@]2(C)[C@@H](CC[C@]3(C)[C@@H]2C(=O)C=C2[C@@H]4[C@@H](C)[C@H](C)CC[C@]4(C)CC[C@]23C)[C@@]1(C)C(=O)O` [AKBA], for which the inhibition of growth at 50 µM was determined as 85% in the test with COLO 205; 88% with SW-620; 88% in the test with HT-29; 76% with PC-3; 85% in the test on DU-145; 59% with HEp-2.

With `C[C@H]1[C@H](C)CC[C@]2(C)CC[C@]3(C)C(=CC(=O)[C@@H]4[C@@]5(C)CC[C@@H](O)[C@](C)(C(=O)O)[C@@H]5CC[C@]43C)[C@H]12` [11-KETO BOSWELLIC ACID], the inhibition of growth at 50 µM came to 52% with COLO 205; 28% in the test with SW-620; 39% in the test on HT-29; 100% in the test with PC-3; 95% in the test with DU-145; 35% in the test with HEp-2.

`O=c1[nH]cc(F)c(=O)[nH]1` [FLUOROURACIL]: the inhibition of growth at 50 µM with COLO 205 came to 29%; in the test on SW-620 it was 44%; in the test on HT-29, 41%; in the test with PC-3, 16%; in the test on DU-145, 35%; in the test with HEp-2, 29%.

For the molecule `C[C@H]1[C@H](C)CC[C@]2(C)CC[C@]3(C)C(=CC(=O)[C@@H]4[C@@]5(C)CC[C@@H](OC=O)[C@](C)(C(=O)O)[C@@H]5CC[C@]43C)[C@H]12`, the inhibition of growth at 50 µM stood at 73% in the test on COLO 205; 69% in the test on SW-620; 63% with HT-29; 95% in the test on PC-3; 83% in the test with DU-145; 54% in the test on HEp-2.

As to `CC(=O)O[C@H]1CC[C@@]2(C)[C@@H](CC[C@]3(C)[C@@H]2C(=O)C=C2[C@@H]4[C@@H](C)[C@H](C)CC[C@]4(C)CC[C@]23C)[C@@]1(C)C(=O)O`, the inhibition of growth at 50 µM worked out at 54% with COLO 205; 44% in the test on SW-620; 44% with HT-29; 62% in the test on PC-3; 83% with DU-145; 47% in the test with HEp-2.

As for `C[C@H]1[C@H](C)CC[C@]2(C)CC[C@]3(C)C(=CC[C@@H]4[C@@]5(C)CC[C@H](O)[C@](C)(C(=O)O)[C@@H]5CC[C@]43C)[C@H]12`, the inhibition of growth at 50 µM with COLO 205 is 81%; with SW-620, 63%; with HT-29, 70%; in the test on PC-3 it was 72%; in the test with DU-145, 89%; with HEp-2, 69%.

As for `COC(=O)[C@]1(C)[C@@H]2CC[C@]3(C)[C@H](CC=C4[C@@H]5[C@@H](C)[C@H](C)CC[C@]5(C)CC[C@]43C)[C@@]2(C)CC[C@@H]1O`, the inhibition of growth at 50 µM in the test on COLO 205 was found to be 22%; in the test on SW-620, 9%; with HT-29, 5%; with PC-3 it was 7%; with DU-145 it was 3%; in the test on HEp-2, 0%.

As to `CCC(=O)O[C@H]1CC[C@@]2(C)[C@@H](CC[C@]3(C)[C@@H]2C(=O)C=C2[C@@H]4[C@@H](C)[C@H](C)CC[C@]4(C)CC[C@]23C)[C@@]1(C)C(=O)O`, the inhibition of growth at 50 µM in the test with COLO 205 was 83%; with SW-620 it was 72%; with HT-29, 64%; in the test on PC-3, 96%; with DU-145 it was 89%; in the test on HEp-2, 63%.

Consider `COC(=O)[C@@]1(C)[C@H](O)CC[C@@]2(C)[C@H]1CC[C@]1(C)[C@@H]2CC=C2[C@@H]3[C@@H](C)[C@H](C)CC[C@]3(C)CC[C@]21C`, for which the inhibition of growth at 50 µM is 43% with COLO 205; 46% in the test on SW-620; 35% in the test with HT-29; 54% with PC-3; 85% in the test on DU-145; 26% in the test with HEp-2.
